Experimental data reported in article PMC8153786 (ACS Omega, 2021).
Like-named read-outs stand apart in the source and are kept apart here.

Legend:
[1] = test system: bovine serum albumin; settings: BSA–flavonol interactions ref 69; cited from earlier work
[2] = target: hCCL2-WT (Homo sapiens, UniProt P13500); assay: Flavonol fluorescence quenching titration of hCCL2-WT; assay type: binding; settings: for quenching constant (Kq) / number of binding sites: hCCL2-WT; for quenching constant (Kq): Stern–Volmer, 25 °C, 50 μM protein; for number of binding sites: double-logarithmic plot
Chain of hCCL2-WT (P13500 24-99): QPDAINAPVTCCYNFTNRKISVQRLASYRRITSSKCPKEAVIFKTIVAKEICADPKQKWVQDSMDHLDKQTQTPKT
Method in brief: (§1)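 Each CCL2 variant (WT dimer or monomer, E. coli BL21(DE3)-expressed) was held at 50 μM and titrated with 10–100 μM flavonol from a 20 mM DMSO stock, at 25 °C. Trp W59 was excited at 295 nm and emission read at 300–450 nm, slits 5 nm. Buffer-only additions served as controls; runs in triplicate. Ksv and Kq came from Stern–Volmer analysis; Ka and n from a double-logarithmic plot, nonlinear regression and Scatchard analysis.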

[3] = target: mCCL2-M (Mus musculus, UniProt P10148, P31A); assay: Flavonol fluorescence quenching titration of mCCL2 monomer; assay type: binding, murine; settings: for quenching constant (Kq): Stern–Volmer, 50 μM protein
Chain of mCCL2-M (P10148 24-148 P31A): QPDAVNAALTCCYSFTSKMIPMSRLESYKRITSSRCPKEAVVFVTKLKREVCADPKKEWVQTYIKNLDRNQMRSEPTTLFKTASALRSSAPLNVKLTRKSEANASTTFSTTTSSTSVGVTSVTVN
Method in brief: as §1

[4] = target: T1, mCCL2-WT (Mus musculus, UniProt P10148); assay: Flavonol fluorescence quenching titration of mCCL2-WT; assay type: binding, murine; settings: for quenching constant (Kq) / number of binding sites: mCCL2-WT; for quenching constant (Kq): Stern–Volmer, 25 °C, 50 μM protein; for number of binding sites: double-logarithmic plot
Method in brief: as §1

[5] = target: hCCL2-M (Homo sapiens, UniProt P13500, P31A); assay: Flavonol fluorescence quenching titration of hCCL2 monomer; assay type: binding; settings: for quenching constant (Kq) / number of binding sites: hCCL2-M (monomer); for quenching constant (Kq): Stern–Volmer, 25 °C, 50 μM protein; for number of binding sites: double-logarithmic plot
Chain of hCCL2-M (P13500 24-99 P31A): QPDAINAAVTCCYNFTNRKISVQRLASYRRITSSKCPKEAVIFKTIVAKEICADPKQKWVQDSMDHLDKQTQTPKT
Method in brief: as §1

[6] = target: T1, mCCL2-WT; assay: 1H–15N HSQC NMR titration, chemical shift perturbation; assay type: binding, murine; settings: mCCL2-WT 100 μM, protein/flavonol 1:5, comparison among the three flavonols
Method in brief: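 15N-labelled WT murine protein, expressed in E. coli BL21(DE3), at 100 μM in 50 mM Na2HPO4/50 mM NaCl, pH 6.0. 1H–15N HSQC spectra recorded at 500 MHz and 25 °C. Flavonol from a 20 mM DMSO stock was added stepwise up to protein/ligand 1:5. Per-residue CSP was calculated from combined ΔδH and ΔδN.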

[7] = test system: canine distemper virus; settings: comparison with morin ref 67; cited from earlier work
[8] = mCCL2-M (monomer), double-logarithmic plot

Kd [2] | quenching constant (Kq) [2] | number of binding sites [2] | Kd [3] | quenching constant (Kq) ([3]; mCCL2-M (monomer), 25 °C) | Kd [4] | quenching constant (Kq) [4] | number of binding sites [4] | Kd [5] | quenching constant (Kq) [5] | number of binding sites [5] | perturbation of resonances in CSP maps [6] | Kd ([3]; dissociation constant (Kd), mCCL2-M (monomer), double-logarithmic plot, 25 °C) | number of binding sites [3, 8] | Structure (SMILES) | binding constants (Ka) [1] | inhibitory activity [7]
– | – | – | – | – | – | – | – | – | – | – | – | – | – | O=c1c(O)c(-c2ccccc2)oc2cc(O)cc(O)c12 [galangin, reference compound] | 643000 L/mol | –
26 ± 5 µM | 5.2 × 10^12 m^–1 s^–1 | 1.1 ± 0.1 | 26 ± 5 µM | 5.1 × 10^12 m^–1 s^–1 | 24 ± 6 µM | 5.0 × 10^12 m^–1 s^–1 | 1.1 ± 0.2 | 25 ± 4 µM | 5.3 × 10^12 m^–1 s^–1 | 1.1 ± 0.1 | the least | – | – | O=c1c(O)c(-c2ccc(O)cc2)oc2cc(O)cc(O)c12 [kaempferol, 3,5,7-trihydroxy-2-(4-hydroxyphenyl)chromen-4-one] | 2.57e+06 L/mol | –
0.38 ± 0.04 µM | 5.8 × 10^12 m^–1 s^–1 | 1.3 ± 0.2 | – | 6.3 × 10^12 m^–1 s^–1 | 0.42 ± 0.03 µM | 6.1 × 10^12 m^–1 s^–1 | 1.1 ± 0.2 | 0.43 ± 0.02 µM | 6.2 × 10^12 m^–1 s^–1 | 1.2 ± 0.2 | largest perturbation of resonances | 0.4 ± 0.03 µM | 1.2 ± 0.1 | O=c1c(O)c(-c2cc(O)c(O)c(O)c2)oc2cc(O)cc(O)c12 [myricetin, 3,5,7-trihydroxy-2-(3,4,5-trihydroxyphenyl)chromen-4-one] | 4.9e+08 L/mol | –
3.5 ± 0.7 µM | 4.2 × 10^12 m^–1 s^–1 | 1.1 ± 0.1 | 3.7 ± 0.4 µM | 5.7 × 10^12 m^–1 s^–1 | 3.9 ± 0.5 µM | 4.3 × 10^12 m^–1 s^–1 | 1.2 ± 0.2 | 3.6 ± 0.5 µM | 5.4 × 10^12 m^–1 s^–1 | 1.2 ± 0.1 | – | – | 1.1 ± 0.2 | O=c1c(O)c(-c2ccc(O)c(O)c2)oc2cc(O)cc(O)c12 [quercetin, 2-(3,4-dihydroxyphenyl)-3,5,7-trihydroxychromen-4-one] | 3.65e+07 L/mol | higher inhibitory activity than morin
